Reference: ChEMBL document CHEMBL1139318, “Tyrosinase inhibitory effects of 1,3-diphenylpropanes from Broussonetia kazinoki” (Bioorg Med Chem, 2009)
pIC50, pKi: −log10 of the molar value.

Columns and labels:
Tyrosinase [1] = target: T1, Tyrosinase (Agaricus bisporus, UniProt O42713); assay: Inhibition of monophenolase activity of mushroom tyrosinase using as L-tyrosine substrate
T1 sequence (O42713 whole entry): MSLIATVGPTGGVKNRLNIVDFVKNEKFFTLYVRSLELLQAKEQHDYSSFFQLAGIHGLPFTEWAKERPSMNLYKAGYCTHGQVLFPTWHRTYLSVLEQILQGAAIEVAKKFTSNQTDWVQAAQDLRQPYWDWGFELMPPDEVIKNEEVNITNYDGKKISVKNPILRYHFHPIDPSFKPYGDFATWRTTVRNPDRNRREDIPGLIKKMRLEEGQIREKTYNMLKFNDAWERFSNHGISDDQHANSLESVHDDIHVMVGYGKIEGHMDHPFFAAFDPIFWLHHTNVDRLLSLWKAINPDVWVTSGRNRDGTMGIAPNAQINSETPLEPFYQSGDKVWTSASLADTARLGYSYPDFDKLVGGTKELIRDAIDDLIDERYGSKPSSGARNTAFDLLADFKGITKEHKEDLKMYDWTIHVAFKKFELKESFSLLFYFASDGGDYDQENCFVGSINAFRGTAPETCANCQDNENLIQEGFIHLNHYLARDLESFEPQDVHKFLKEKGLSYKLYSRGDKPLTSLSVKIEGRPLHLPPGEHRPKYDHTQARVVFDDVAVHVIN
How it was run: (§1)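 Mushroom tyrosinase (144 units) was added to 0.25 M phosphate buffer (pH 6.8) with substrate: L-tyrosine for monophenolase or L-DOPA for diphenolase. Substrate was added as 200 µL of a 2.7 mM L-tyrosine or 5.4 mM L-DOPA stock. Samples were 10 mM EtOH stocks. Dopachrome formation was read at 475 nm at 30 °C. Runs were triplicate, and IC50 came from a logistic curve fit.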

Tyrosinase [2] = target: T1, Tyrosinase; assay: Inhibition of monophenolase activity of mushroom tyrosinase using as L-tyrosine substrate by Lineweaver-Burke plot based kinetic assay
Tyrosinase [3] = target: T1, Tyrosinase; assay: Inhibition of diphenolase activity of mushroom tyrosinase using as L-DOPA substrate by Lineweaver-Burke plot based kinetic assay
How it was run: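 Diphenolase kinetics used 0.25 M phosphate buffer (pH 6.8) at 30 °C, reading dopachrome at 475 nm. L-DOPA concentration was varied at several fixed inhibitor concentrations. Reciprocal velocity was plotted against 1/[L-DOPA] (Lineweaver–Burk), and inhibition type and Ki were read from the line pattern.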

Tyrosinase [4] = target: T1, Tyrosinase; assay: Inhibition of diphenolase activity of mushroom tyrosinase using as L-DOPA substrate; how it was run: as §1
Tyrosinase [5] = target: T1, Tyrosinase; assay: Inhibition of mushroom tyrosinase by kinetic based assay; conditions: read-out: Ki(app)
How it was run: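 Time-dependent assay with L-tyrosine substrate in 0.25 M phosphate buffer (pH 6.8) at 30 °C. Activity was monitored continuously for 15 min, giving 20 points at 30 s intervals, at several inhibitor concentrations and fixed substrate. kobs came from the slow-binding equation or from ln(residual activity) versus preincubation time. k3, k4 and Kiapp came from kobs versus [I] by the Morrison–Walsh method, using nonlinear regression.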

| Compound | pIC50 (Tyrosinase [1]) | pKi (Tyrosinase [2]) | pKi (Tyrosinase [3]) | pIC50 (Tyrosinase [4]) | pKi (Tyrosinase [5]) |
| --- | --- | --- | --- | --- | --- |
| CC(C)=CCc1cc(CCCc2ccc(O)cc2O)ccc1O [BROUSSONIN C] | 6.37 | 6.64 | 6.54 | 6.24 | 7.31 |
| C=CC(C)(C)c1cc(CCCc2cc(O)c(O)c(CC=C(C)C)c2CC=C(C)C)c(O)cc1O [KAZINOL C] | 4.81 | 4.97 | 4.95 | 4.64 | – |
| C=CC(C)(C)c1cc(CCCc2cc(O)c3c(c2CC=C(C)C)CCC(C)(C)O3)c(O)cc1O [KAZINOL D] | 3.78 | – | – | < 3.70 | – |
| CC(C)=CCc1c(CCCc2ccc(O)cc2O)cc(O)c(O)c1CC=C(C)C [KAZINOL F] | 6.02 | 6.39 | 6.11 | 5.77 | 6.74 |
| C=CC(C)(C)c1cc(CCCc2cc(O)c(O)c(CC3OC3(C)C)c2CC=C(C)C)c(O)cc1O (stereo not drawn) [KAZINOL S] | 4.75 | 5.04 | 4.81 | 4.57 | 6.06 |
| C=CC(C)(C)c1cc(CCCc2cc(O)c3c(c2CC=C(C)C)CC(C(C)(C)O)O3)c(O)cc1O (stereo not drawn) [KAZINOL T] | 3.99 | – | – | < 3.70 | – |
